The values below come from publication PMC5343109 (Acta Pharmaceutica Sinica. B, 2016).

Series [1] is described as follows: DPPH free radical scavenging antioxidant assay. As to conditions: 517 nm, 1 mmol/L concentration. In general terms: DPPH is a stable violet radical that fades when it is reduced.
The subject of series [2] is carrageenan-induced rat paw edema. The series can be described thus: carrageenan-induced rat paw edema anti-inflammatory activity. As to conditions: for inhibition in vivo at 10 mg/kg: Rattus norvegicus, po, 4 h, read-out: Inhibition (anti-inflammatory activity), rat, oral dose 10 mg/kg body weight, after 4h; for Inhibition (anti-inflammatory activity) / Increase in paw edema / Activity relative to diclofenac sodium: rat; for Inhibition (anti-inflammatory activity) / Increase in paw edema: oral dose 10 mg/kg body weight; for Inhibition (anti-inflammatory activity): after 4h, 10 mg/kg; for Increase in paw edema: mean±SEM, n=6; for Activity relative to diclofenac sodium: oral dose 10 mg/kg, diclofenac sodium = 100. The class given is in vivo, albino rats of Wistar strain. In a few lines:
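Wistar rats of either sex, 180–200 g, kept at 25 ± 2 °C, 50 ± 5% relative humidity and a 12 h light/dark cycle, with free food and water until testing. Paw edema after carrageenan was measured by digital plethysmometer. Six animals per group. Groups were compared by Student's t-test, with P < 0.05 taken as significant.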
On the technique in general: In the carrageenan paw model, swelling and tenderness develop within hours.

In series [3] the test system is TNF-α. The series can be described thus: LPS-induced TNF-α production inhibition in mice. The class given is in vivo, mice (BALB/c). As to conditions: for TNF-α inhibition: LPS-induced TNF-α production in mice, plasma ELISA, mean±SEM, n=6; for ID50: LPS-induced TNF-α release in mice. In general terms: An ELISA detects its analyte on a solid surface through an enzyme-linked reagent.

Series [4] relates to gastric mucosal tissue. The series can be described thus: lipid peroxidation in the gastric mucosa. The class given is in vivo. As to conditions: rats, mean±SEM.
Series [5] concerns the target p38α MAPK (Homo sapiens, UniProt Q16539). The series is described as follows: p38α MAPK assay. The class given is biochemical.
For series [6], the system named is gastric mucosa (ulcerogenic potential). The series can be described thus: ulcerogenic test. The class given is in vivo. As to conditions: rats, oral dose of 30 mg/kg, mean±SEM, n=6.

“And” between values parts separate entries of the source, which are not always exact repeats. Equal entries are not always repeated. Marks after values point to notes of the source that are not given here.

Chain of p38α MAPK (Q16539 whole entry): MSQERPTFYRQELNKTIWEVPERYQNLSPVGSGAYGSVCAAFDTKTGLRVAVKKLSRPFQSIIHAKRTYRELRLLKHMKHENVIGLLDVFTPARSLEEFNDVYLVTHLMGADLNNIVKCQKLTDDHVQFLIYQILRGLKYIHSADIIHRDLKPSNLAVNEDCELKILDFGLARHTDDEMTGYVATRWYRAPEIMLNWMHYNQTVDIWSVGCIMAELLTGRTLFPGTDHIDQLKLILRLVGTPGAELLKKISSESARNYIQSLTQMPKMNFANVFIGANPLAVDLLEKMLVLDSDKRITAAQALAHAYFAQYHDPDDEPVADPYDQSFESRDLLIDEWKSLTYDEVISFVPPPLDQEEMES

Turning to `COc1ccc(O)c(C(C)(C)C)c1` [BHA, butylated hydroxy anisole, reference compound], the percentage antioxidant activity in series [1] amounted to 71.53%.

As a reminder, the IC50 is the concentration at which inhibition is half-maximal. Lower therefore signals greater potency in that assay. For the molecule `NC(=O)Nc1ccc(-c2cc(-c3ccc(OCc4ccccc4)cc3)n(-c3ccccc3Cl)n2)cc1` [Compound 3a, 1-[4-[5-(4-(Benzyloxy)phenyl)-1-(2-chlorophenyl)-1H-pyrazol-3-yl]phenyl]urea], in series [2], the inhibition in vivo at 10 mg/kg was found to be 76.2%, the “Inhibition (anti-inflammatory activity)” value was 76.19 ^b %, the “Increase in paw edema” value came to 0.40 ± 0.08 mL and the “Activity relative to diclofenac sodium” value is on record as 93.23. In series [3], the TNF-α inhibition was 60.87±2.65 ^b % and the ID50 came out at 19.98 mg/kg. Further, in series [4] (n=6), the Lipid peroxidation is 5.47±0.44 ^b nmol MDA/100 mg tissue. The molecule also came in with an IC50 in series [5] of 39 ± 40 nM. In series [6], the Severity index was 0.67±0.25 ^b.

For the molecule `NC(=O)Nc1ccc(-c2cc(-c3ccc(OCc4ccccc4)cc3)n(-c3cccc(Cl)c3)n2)cc1` [Compound 3b, 1-[4-[5-(4-(Benzyloxy)phenyl)-1-(3-chlorophenyl)-1H-pyrazol-3-yl]phenyl]urea], in series [2], the inhibition in vivo at 10 mg/kg came to 78.1%, the “Inhibition (anti-inflammatory activity)” value is listed as 78.06 ^b %, the “Increase in paw edema” value amounted to 0.37 ± 0.20 mL and the “Activity relative to diclofenac sodium” value is recorded as 95.52. For the same molecule, in series [3], the TNF-α inhibition is given as 62.45±0.07 ^b %; the ID50 was 11.32 mg/kg and 11.32 ^b mg/kg. Further, in series [4] (n=6), the Lipid peroxidation was 5.19±0.48 ^b nmol MDA/100 mg tissue.

For the molecule `NC(=O)Nc1ccc(-c2cc(-c3ccc(OCc4ccccc4)cc3)n(-c3ccc(Cl)cc3)n2)cc1` [Compound 3c, 1-[4-[5-(4-(Benzyloxy)phenyl)-1-(4-chlorophenyl)-1H-pyrazol-3-yl]phenyl]urea], in series [2], the inhibition in vivo at 10 mg/kg is 80.9%, the “Inhibition (anti-inflammatory activity)” value is 80.93 ^b %, the “Increase in paw edema” value amounted to 0.32 ± 0.06 mL and the “Activity relative to diclofenac sodium” value is 99.03. For the same molecule, in series [3], the TNF-α inhibition stood at 62.56±0.24%; the ID50 was 9.67 mg/kg and 9.67 ^b mg/kg. Besides, in series [1], the percentage antioxidant activity amounted to 75.06%. For the same molecule, the Lipid peroxidation in series [4] (n=6) was 5.12±0.55 ^b nmol MDA/100 mg tissue.

As for `NC(=O)Nc1ccc(-c2cc(-c3ccc(OCc4ccccc4)cc3)n(-c3ccc(Cl)c(Cl)c3)n2)cc1` [Compound 3d, 1-[4-[5-(4-(Benzyloxy)phenyl)-1-(3,4-dichlorophenyl)-1H-pyrazol-3-yl]phenyl]urea], in series [2], the inhibition in vivo at 10 mg/kg was 62.2%, the “Increase in paw edema” value was found to be 0.64 ± 0.05 mL and the “Activity relative to diclofenac sodium” value turned out to be 76.17. The molecule further displayed a TNF-α inhibition in series [3] of 52.60±2.16%. The molecule further had an IC50 in series [5] of 79 nM. Also, in series [6], the Severity index is 1.08±0.37 ^b.

As to `NC(=O)Nc1ccc(-c2cc(-c3ccc(OCc4ccccc4)cc3)n(-c3ccc(F)cc3)n2)cc1` [Compound 3e, 1-[4-[5-(4-(benzyloxy)phenyl)-1-(4-fluorophenyl)-1H-pyrazol-3-yl]phenyl]urea], in series [2], the inhibition in vivo at 10 mg/kg came to 72.3%, the “Increase in paw edema” value was determined as 0.47 ± 0.16 mL and the “Activity relative to diclofenac sodium” value is recorded as 88.50. In addition, in series [3], the TNF-α inhibition was found to be 57.34±3.05%. Moreover, in series [4] (n=6), the Lipid peroxidation is reported as 6.08±0.15 nmol MDA/100 mg tissue. In addition, the IC50 in series [5] stood at 48 ± 10 nM. This molecule displayed a Severity index in series [6] of 0.83±0.22.

As for `NC(=O)Nc1ccc(-c2cc(-c3ccc(OCc4ccccc4)cc3)n(-c3ccc(F)c(Cl)c3)n2)cc1` [Compound 3f, 1-[4-[5-(4-(Benzyloxy)phenyl)-1-(3-chloro-4-fluorophenyl)-1H-pyrazol-3-yl]phenyl] urea], in series [5], it took 110 ± 170 nM to reach half-maximal inhibition (IC50).

On to `NC(=O)Nc1ccc(-c2cc(-c3ccc(OCc4ccccc4)cc3)n(-c3ccc(Br)cc3)n2)cc1` [Compound 3g, 1-[4-[5-(4-(Benzyloxy)phenyl)-1-(4-bromophenyl)-1H-pyrazol-3-yl]phenyl]urea], for which, in series [2], the inhibition in vivo at 10 mg/kg turned out to be 74%, the “Inhibition (anti-inflammatory activity)” value is given as 74.01 ^b %, the “Increase in paw edema” value came to 0.44 ± 0.06 mL and the “Activity relative to diclofenac sodium” value is 90.56. In series [3], this molecule showed a TNF-α inhibition of 58.13±0.28%. Moreover, the Lipid peroxidation in series [4] (n=6) is 6.02±0.17 ^a nmol MDA/100 mg tissue. In addition, the Severity index in series [6] turned out to be 0.75±0.27.

With `NC(=O)Nc1ccc(-c2cc(-c3ccc(OCc4ccccc4)cc3)n(-c3ccc([N+](=O)[O-])cc3)n2)cc1` [Compound 3h, 1-[4-[5-(4-(Benzyloxy)phenyl)-1-(4-nitrophenyl)-1H-pyrazol-3-yl]phenyl]urea], in series [2], the inhibition in vivo at 10 mg/kg was determined as 68.4%, the “Increase in paw edema” value is 0.53 ± 0.12 mL and the “Activity relative to diclofenac sodium” value is recorded as 83.67. In series [3], this molecule displayed a TNF-α inhibition of 52.76±2.08%. Further, inhibition in series [5] was half-maximal at 67 nM (IC50). The molecule further gave a Severity index in series [6] of 0.91±0.20.

`NC(=O)Nc1ccc(-c2cc(-c3ccc(OCc4ccccc4)cc3)n(-c3ccc([N+](=O)[O-])cc3[N+](=O)[O-])n2)cc1` [Compound 3i, 1-[4-[5-(4-(Benzyloxy)phenyl)-1-(2,4-dinitrophenyl)-1H-pyrazol-3-yl]phenyl]urea] displayed an IC50 in series [5] of 112 ± 40 nM.

For the molecule `Cc1ccccc1-n1nc(-c2ccc(NC(N)=O)cc2)cc1-c1ccc(OCc2ccccc2)cc1` [Compound 3j, 1-[4-[5-(4-(Benzyloxy)phenyl)-1-(2-methylphenyl)-1H-pyrazol-3-yl]phenyl]urea], the percentage antioxidant activity result in series [1] is given as “did not exhibit any significant antioxidant activity”. The same molecule had an IC50 in series [5] of 123 nM.

`Cc1cccc(-n2nc(-c3ccc(NC(N)=O)cc3)cc2-c2ccc(OCc3ccccc3)cc2)c1` [Compound 3k, 1-[4-[5-(4-(Benzyloxy)phenyl)-1-(3-methylphenyl)-1H-pyrazol-3-yl]phenyl]urea]: in series [5], the IC50 was 210 ± 110 nM.

For `Cc1ccc(-n2nc(-c3ccc(NC(N)=O)cc3)cc2-c2ccc(OCc3ccccc3)cc2)cc1` [Compound 3l, 1-[4-[5-(4-(Benzyloxy)phenyl)-1-(4-methylphenyl)-1H-pyrazol-3-yl]phenyl]urea], 169 ± 70 nM corresponded to half-maximal inhibition in series [5] (IC50).

As to `Cc1cccc(C)c1-n1nc(-c2ccc(NC(N)=O)cc2)cc1-c1ccc(OCc2ccccc2)cc1` [Compound 3m, 1-[4-[5-(4-(Benzyloxy)phenyl)-1-(2,6-dimethylphenyl)-1H-pyrazol-3-yl]phenyl]urea], inhibition in series [5] was half-maximal at 270 nM (IC50).

In the case of `COc1ccccc1-n1nc(-c2ccc(NC(N)=O)cc2)cc1-c1ccc(OCc2ccccc2)cc1` [Compound 3n, 1-[4-[5-(4-(Benzyloxy)phenyl)-1-(2-methoxyphenyl)-1H-pyrazol-3-yl]phenyl]urea], the percentage antioxidant activity result in series [1] is “did not exhibit any significant antioxidant activity”. In addition, in series [5], the IC50 was 206 ± 370 nM.

In the case of `COc1ccc(-n2nc(-c3ccc(NC(N)=O)cc3)cc2-c2ccc(OCc3ccccc3)cc2)cc1` [Compound 3o, 1-[4-[5-(4-(Benzyloxy)phenyl)-1-(4-methoxyphenyl)-1H-pyrazol-3-yl]phenyl]urea], the percentage antioxidant activity entry in series [1] was “did not exhibit any significant antioxidant activity”. The molecule also showed a concentration for half-maximal inhibition (IC50) in series [5] of 170 nM.

Regarding `O=C(O)Cc1ccccc1Nc1c(Cl)cccc1Cl` [Diclofenac sodium, diclofenac sodium, reference compound], in series [2], the inhibition in vivo at 10 mg/kg came to 81.6%, the “Increase in paw edema” value was 0.31 ± 0.13 mL and the “Activity relative to diclofenac sodium” value is reported as 100. In series [4] (n=6), this molecule yielded a Lipid peroxidation of 6.52±0.42 nmol MDA/100 mg tissue. The same molecule showed a Lipid peroxidation in series [4] (n=6, listed as diclofenac sodium) of 6.52 ± 0.42 nmol MDA/100 mg tissue. Further, the Severity index in series [6] is on record as 1.83±0.27.

Regarding `C[S+]([O-])c1ccc(-c2nc(-c3ccncc3)c(-c3ccc(F)cc3)[nH]2)cc1` (stereo not shown) [SB 203580, reference compound], in series [3], the TNF-α inhibition is recorded as 52.11±1.08 ^b %; the ID50 was 28.40 mg/kg and 28.40 ^b mg/kg.
